Some results are limits rather than exact numbers.

In one experiment the test system is HeLa. Nature of the experiment: Cytotoxicity against human HeLa cells after 72 hrs by MTT assay. In kind it is functional. In outline:
(§1)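 Cells plated 24 h in 96-well plates at 10,000–40,000 cells/mL depending on line. U373 grown in MEM, other lines in RPMI, both with 5% heat-inactivated FCS. Cells exposed to compounds (or none, control) for 72 h. MTT reduction to formazan read at 570 nm against 630 nm reference. Sextuplicate per condition.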

In another experiment the test system is Jurkat. Nature of the experiment: Cytotoxicity against human Jurkat cells after 72 hrs by MTT assay. Type of experiment: functional. In short, it runs like this:
as §1
On the technique in general: Formazan colour is commonly taken as a measure of viable cells.

The next experiment has as its system MCF7. Description: Cytotoxicity against human MCF7 cells after 72 hrs by MTT assay. To be noted: MCF7, 72 h. Type of experiment: functional. In outline:
as §1

The test system of a further experiment is A549. Nature of the experiment: Cytotoxicity against human A549 cells after 72 hrs by MTT assay. To be noted: A549, 72 h. In kind it is functional. In outline:
as §1

The next experiment concerns LoVo. Nature of the experiment: Cytotoxicity against human LoVo cells after 72 hrs by MTT assay. In kind it is functional. In outline: as §1
The nature of experiment [1]: Cytotoxicity against human U373 cells after 72 hrs by MTT assay. In kind it is functional, U-373MG ATCC. To be noted: U373 MG. In outline:
as §1

In the next experiment the test system is SK-MEL. Description: Cytotoxicity against human SK-MEL cells after 72 hrs by MTT assay. In kind it is functional. In short, it runs like this:
as §1

In another experiment the test system is PC-3. Description: Cytotoxicity against human PC3 cells after 72 hrs by MTT assay. In kind it is functional. To be noted: PC-3, 72 h. In short, it runs like this:
as §1

For orientation: GI50 means the concentration at which growth is held to half of that of the control. Take `CC(C)c1ccc(C2C3=C(Nc4[nH]c(=O)[nH]c(=O)c42)c2ccccc2C3=O)cc1` (centres undefined): the GI50 in the experiment on HeLa is 5.8 µM; in the experiment on Jurkat, 0.96 µM; with MCF7, 9.1 µM; with A549 it was over 10 µM.
With `COc1ccc(C2C3=C(Nc4[nH]c(=O)[nH]c(=O)c42)c2ccccc2C3=O)c(OC)c1OC` (centres undefined), the GI50 with HeLa is 0.35 µM; in the experiment with Jurkat, 0.49 µM; in the experiment with MCF7, 0.48 µM; in the experiment with A549 it was 0.54 µM; in the experiment with LoVo, 0.22 µM; in experiment [1], 0.26 µM. Besides, the results for the GI50 with SK-MEL and in the experiment on PC-3 were 0.4 µM and over 10 µM, respectively.
`O=C1c2ccccc2-c2nc3[nH]c(=O)[nH]c(=O)c3c(-c3ccc(F)cc3)c21`: the GI50 in the experiment with HeLa was over 10 µM; in the experiment on Jurkat, 7.4 µM; with MCF7 it was over 10 µM; in the experiment with A549 it was over 10 µM; in the experiment with LoVo, 3.5 µM; in experiment [1], 8.7 µM. The GI50 was 10 µM in the experiment with SK-MEL and 9 µM with PC-3.
For `O=C1c2ccccc2-c2nc3[nH]c(=O)[nH]c(=O)c3cc21`, the GI50 in the experiment on HeLa was over 10 µM; in the experiment with Jurkat, over 10 µM; with MCF7, over 10 µM; in the experiment with A549, over 10 µM; in the experiment with LoVo, 9.5 µM; in experiment [1], 7.5 µM. Further, the GI50 with SK-MEL was 10 µM; with PC-3, over 10 µM.
For the compound `CC[C@@]1(O)C(=O)OCc2c1cc1n(c2=O)Cc2cc3ccccc3nc2-1` [CAMPTOTHECIN], the GI50 in the experiment on HeLa turned out to be 1.3 µM; with Jurkat it was 0.09 µM; in the experiment with MCF7 it was 6 µM; in the experiment with A549, 0.2 µM; in the experiment with LoVo, 0.008 µM; in experiment [1] it was 0.033 µM. Besides, the GI50 in the experiment with SK-MEL is 0.047 µM; with PC-3, 0.48 µM.
As to `O=C1c2ccccc2-c2nc3[nH]c(=O)[nH]c(=O)c3c(-c3ccc(OC(F)(F)F)cc3)c21`, the GI50 in the experiment with HeLa was determined as 5.8 µM; in the experiment on Jurkat it was 0.95 µM; in the experiment on MCF7, 6.6 µM; with A549, 8 µM.
The matching figures for `Cc1ccc(C2C3=C(Nc4[nH]c(=O)[nH]c(=O)c42)c2ccccc2C3=O)cc1` (centres undefined): 8.6 µM, 5.6 µM, 7.6 µM and 5.9 µM.
The like results for `CC(C)c1ccc(-c2c3c(nc4[nH]c(=O)[nH]c(=O)c24)-c2ccccc2C3=O)cc1` were, in that order, 0.85 µM, 0.49 µM, 6.9 µM and 8.2 µM.
The matching figures for `O=C1C2=C(Nc3[nH]c(=O)[nH]c(=O)c3C2c2ccc3c(c2)OCCO3)c2ccccc21` (centres undefined): 5.4 µM, 6.9 µM, 8.4 µM and 7.8 µM.
With `O=C1C2=C(Nc3[nH]c(=O)[nH]c(=O)c3C2c2ccc(F)c(Br)c2)c2ccccc21` (centres undefined), the GI50 is 5.4 µM in the experiment on HeLa, 0.99 µM in the experiment with Jurkat, 5.5 µM in the experiment on MCF7 and 5.6 µM with A549.
As to `COc1cc(C2C3=C(Nc4[nH]c(=O)[nH]c(=O)c42)c2ccccc2C3=O)cc(Br)c1OC` (centres undefined), the GI50 with HeLa was 3.8 µM; in the experiment with Jurkat it was 0.2 µM; with MCF7, 0.78 µM; in the experiment on A549, 0.48 µM; with LoVo, 0.38 µM; in experiment [1] it was 0.37 µM. In addition, the GI50 with SK-MEL was 0.48 µM; in the experiment with PC-3 it was over 10 µM.
Take `O=C1c2ccccc2-c2nc3[nH]c(=O)[nH]c(=O)c3c(-c3ccc(Cl)cc3Cl)c21`: the GI50 was 0.89 µM with HeLa; 0.81 µM in the experiment on Jurkat; 7.4 µM in the experiment with MCF7; 7.8 µM in the experiment with A549; 2.9 µM in the experiment with LoVo; 4.2 µM in experiment [1]. The GI50 in the experiment on SK-MEL was determined as 3.5 µM; with PC-3, 2.8 µM.
`COc1ccc(C2C3=C(Nc4[nH]c(=O)[nH]c(=O)c42)c2ccccc2C3=O)cc1OC` (centres undefined): the 50% growth inhibitory concentration (GI50) is 0.6 µM in the experiment with HeLa; 0.4 µM in the experiment with Jurkat; 0.69 µM with MCF7; 4.8 µM in the experiment with A549; 0.8 µM with LoVo; 0.7 µM in experiment [1]. Further, the GI50 in the experiment with SK-MEL was 0.86 µM; with PC-3, over 10 µM.
Consider `O=C1c2ccccc2-c2nc3[nH]c(=O)[nH]c(=O)c3c(-c3ccc(C(F)(F)F)cc3)c21`, for which the GI50 with HeLa worked out at 3.8 µM; in the experiment on Jurkat, 0.96 µM; in the experiment with MCF7 it was 5.6 µM; with A549 it was 7.8 µM.
Regarding `O=C1C2=C(Nc3[nH]c(=O)[nH]c(=O)c3C2c2ccc(Cl)c(Cl)c2)c2ccccc21` (centres undefined), the GI50 came out at 5.8 µM in the experiment with HeLa; 0.35 µM in the experiment on Jurkat; 0.8 µM in the experiment with MCF7; 0.59 µM with A549; 0.46 µM in the experiment with LoVo; 0.42 µM in experiment [1]. Further, the GI50 came out at 0.5 µM with SK-MEL and 6.2 µM in the experiment with PC-3.
As for `Cc1ccc(-c2c3c(nc4[nH]c(=O)[nH]c(=O)c24)-c2ccccc2C3=O)cc1`, the GI50 in the experiment with HeLa is 6.4 µM; in the experiment with Jurkat, 1.1 µM; with MCF7 it was 6.4 µM; in the experiment with A549, 5.8 µM.
As for `O=C1C2=C(Nc3[nH]c(=O)[nH]c(=O)c3C2c2ccnc3ccccc23)c2ccccc21` (centres undefined), the GI50 with HeLa stood at 5.6 µM; in the experiment with Jurkat, 8.2 µM; with MCF7, 9.4 µM; in the experiment on A549, 8.6 µM.
As for `O=C1c2ccccc2-c2nc3[nH]c(=O)[nH]c(=O)c3c(-c3ccc(Cl)c(Cl)c3)c21`, the GI50 with HeLa amounted to 0.35 µM; in the experiment on Jurkat, 0.23 µM; in the experiment with MCF7, 0.74 µM; in the experiment on A549, 0.12 µM; in the experiment on LoVo it was 0.07 µM; in experiment [1], 0.08 µM. The GI50 in the experiment on SK-MEL is 0.08 µM; in the experiment on PC-3, over 10 µM.
Turning to `COc1ccc(C2C3=C(Nc4[nH]c(=O)[nH]c(=O)c42)c2ccccc2C3=O)cc1` (centres undefined), the GI50 in the experiment on HeLa amounted to 6.9 µM; in the experiment on Jurkat, 0.87 µM; with MCF7, 3.6 µM; in the experiment on A549, 9.2 µM; in the experiment with LoVo, 2.2 µM; in experiment [1], 4.1 µM. The GI50 worked out at 4.8 µM in the experiment with SK-MEL and 3 µM with PC-3.
Turning to `O=C1C2=C(Nc3[nH]c(=O)[nH]c(=O)c3C2c2ccc(C(F)(F)F)cc2)c2ccccc21` (centres undefined), the GI50 in the experiment with HeLa was found to be 5.6 µM; in the experiment with Jurkat, 2.2 µM; with MCF7 it was 1.5 µM; with A549, 5.2 µM.
The matching figures for `O=C1C2=C(Nc3[nH]c(=O)[nH]c(=O)c3C2c2ccc(OC(F)(F)F)cc2)c2ccccc21` (centres undefined): 5.6 µM, 0.96 µM, 5.8 µM and 5.7 µM.
The matching figures for `O=C1c2ccccc2-c2nc3[nH]c(=O)[nH]c(=O)c3c(-c3ccnc4ccccc34)c21`: 7.6 µM, 8.2 µM, 9.5 µM and over 10 µM.
Regarding `O=C1C2=C(Nc3[nH]c(=O)[nH]c(=O)c3C2c2ccc(Cl)cc2Cl)c2ccccc21` (centres undefined), the GI50 in the experiment with HeLa was found to be 0.95 µM; in the experiment on Jurkat it was 0.76 µM; with MCF7, 7 µM; in the experiment on A549, 7.4 µM; with LoVo, 1.4 µM; in experiment [1], 4.2 µM. For the same compound, the GI50 came to 3.9 µM in the experiment with SK-MEL and 2.4 µM in the experiment with PC-3.
For the compound `CCOc1ccc(-c2c3c(nc4[nH]c(=O)[nH]c(=O)c24)-c2ccccc2C3=O)cc1`, the GI50 in the experiment with HeLa is 5.3 µM; with Jurkat, 0.76 µM; with MCF7, 5.6 µM; in the experiment on A549 it was 6 µM.
The like results for `CCOc1ccc(C2C3=C(Nc4[nH]c(=O)[nH]c(=O)c42)c2ccccc2C3=O)cc1` (centres undefined) were, in that order, 7.4 µM, 0.91 µM, 6.6 µM and 5.8 µM.
Consider `COc1ccc(-c2c3c(nc4[nH]c(=O)[nH]c(=O)c24)-c2ccccc2C3=O)cc1OC`, for which the GI50 with HeLa amounted to 0.53 µM; in the experiment with Jurkat it was 0.22 µM; with MCF7 it was 0.75 µM; with A549, 0.83 µM; in the experiment with LoVo it was 0.44 µM; in experiment [1], 0.6 µM. The GI50 in the experiment with SK-MEL is 0.47 µM; in the experiment on PC-3 it was over 10 µM.
With `COc1ccc(-c2c3c(nc4[nH]c(=O)[nH]c(=O)c24)-c2ccccc2C3=O)c(OC)c1OC`, the GI50 in the experiment on HeLa was determined as 0.31 µM; in the experiment with Jurkat it was 0.47 µM; in the experiment on MCF7, 0.47 µM; in the experiment with A549, 0.26 µM; in the experiment with LoVo, 0.35 µM; in experiment [1], 0.36 µM. For the same compound, the values for the GI50 in the experiment on SK-MEL and in the experiment on PC-3 were 0.43 µM and 0.9 µM, respectively.
Regarding `COc1cc(-c2c3c(nc4[nH]c(=O)[nH]c(=O)c24)-c2ccccc2C3=O)cc(Br)c1OC`, the GI50 amounted to 0.34 µM in the experiment on HeLa; 0.17 µM with Jurkat; 0.95 µM in the experiment on MCF7; 0.31 µM with A549; 0.35 µM in the experiment with LoVo; 0.6 µM in experiment [1]. Further, the GI50 with SK-MEL is 0.47 µM; with PC-3 it was over 10 µM.
For the compound `O=C1c2ccccc2-c2nc3[nH]c(=O)[nH]c(=O)c3c(-c3ccc(F)c(Br)c3)c21`, the GI50 stood at 5.6 µM with HeLa, 0.98 µM in the experiment with Jurkat, 5.5 µM in the experiment on MCF7 and 2.8 µM in the experiment on A549.
Take `O=C1C2=C(Nc3[nH]c(=O)[nH]c(=O)c3C2c2ccc(F)cc2)c2ccccc21` (centres undefined): the 50% growth inhibitory concentration (GI50) in the experiment on HeLa was over 10 µM; with Jurkat it was over 10 µM; in the experiment on MCF7 it was over 10 µM; in the experiment with A549, over 10 µM; in the experiment with LoVo, 4.6 µM; in experiment [1], 5.6 µM. Further, the GI50 with SK-MEL worked out at 10 µM; with PC-3, 4 µM.
As to `O=C1c2ccccc2-c2nc3[nH]c(=O)[nH]c(=O)c3c(-c3ccc4c(c3)OCCO4)c21`, the GI50 in the experiment with HeLa was 8.8 µM; with Jurkat, 5.5 µM; in the experiment with MCF7, 8.5 µM; with A549, 7.5 µM.

These data come from ChEMBL document CHEMBL1764968, “Structural simplification of bioactive natural products with multicomponent synthesis. 3. Fused uracil-containing heterocycles as novel topoisomerase-targeting agents” (2011).
